Reference: ChEMBL document CHEMBL3877264, “Quinolidene-rhodanine conjugates: Facile synthesis and biological evaluation” (Eur J Med Chem, 2017)
In brackets after ≈: the same amount, converted by molar mass.

Columns and labels:
[1] = tested on: Staphylococcus aureus; test: Growth inhibition of Staphylococcus aureus NCIM 2010 at 10 ug/ml measured after 12 hrs relative to control; assay type: functional; details: NCIM 2010, 12 h, read-out: GI
In short: (§1)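 Bacteria grown in LB at 37 °C and 180 rpm to OD 1. Compounds added to wells, then 0.1% inoculum of 1 OD culture (620 nm). Growth read as OD at 620 nm after 8 h for gram-negative and after 12 h for gram-positive strains.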

[2] = tested on: Staphylococcus aureus; test: Growth inhibition of Staphylococcus aureus NCIM 2010 at 3 ug/ml measured after 12 hrs relative to control; assay type: functional; details: NCIM 2010, 12 h, read-out: GI; in short: as §1
[3] = tested on: Bacillus subtilis; test: Growth inhibition of Bacillus subtilis NCIM 2079 at 10 ug/ml measured after 12 hrs relative to control; assay type: functional; details: NCIM 2079, 12 h, read-out: GI; in short: as §1
[4] = tested on: Bacillus subtilis; test: Growth inhibition of Bacillus subtilis NCIM 2079 at 3 ug/ml measured after 12 hrs relative to control; assay type: functional; details: NCIM 2079, 12 h, read-out: GI; in short: as §1
[5] = tested on: Escherichia coli; test: Growth inhibition of Escherichia coli NCIM 2688 at 30 ug/ml measured after 8 hrs relative to control; assay type: functional; details: NCIM 2688, 8 h, read-out: GI; in short: as §1
[6] = tested on: Pseudomonas fluorescens; test: Growth inhibition of Pseudomonas fluorescens NCIM 2036 at 30 ug/ml measured after 8 hrs relative to control; assay type: functional; details: NCIM 2036, 8 h, read-out: GI; in short: as §1
[7] = tested on: Escherichia coli; test: Antibacterial activity against Escherichia coli NCIM 2688 measured after 8 hrs; assay type: functional; details: NCIM 2688, 8 h; in short: as §1
[8] = tested on: Pseudomonas fluorescens; test: Antibacterial activity against Pseudomonas fluorescens NCIM 2036 measured after 8 hrs; assay type: functional; details: NCIM 2036, 8 h; in short: as §1
[9] = tested on: Mycobacterium tuberculosis; test: Growth inhibition of Mycobacterium tuberculosis H37Ra ATCC 25177 at active stage at 12.5 ug/ml measured after 8 days by XTT dye based two fold dilution method relative to control; assay type: functional; details: H37Ra ATCC 25177, 192 h, read-out: GI
[10] = tested on: Mycobacterium tuberculosis; test: Growth inhibition of Mycobacterium tuberculosis H37Ra ATCC 25177 at active stage at 6.25 ug/ml measured after 8 days by XTT dye based two fold dilution method relative to control; assay type: functional; details: H37Ra ATCC 25177, 192 h, read-out: GI
In short: (§2)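 MTB H37Ra was grown in Dubos medium, then exposed in Mycobacterium pheli minimal medium (pH 6.6) to compounds dissolved in DMSO. The assay ended on day 8 (active) or day 12 (dormant). Viable cells were measured by XTT reduction menadione assay at 470 nm, blank-corrected, relative to vehicle control. Triplicates were expressed as mean ± SD. MIC came from dose-response curves.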

[11] = tested on: Mycobacterium tuberculosis; test: Growth inhibition of Mycobacterium tuberculosis H37Ra ATCC 25177 at active stage at 3.13 ug/ml measured after 8 days by XTT dye based two fold dilution method relative to control; assay type: functional; details: H37Ra ATCC 25177, 192 h, read-out: GI; in short: as §2
[12] = tested on: Mycobacterium tuberculosis; test: Growth inhibition of Mycobacterium tuberculosis H37Ra ATCC 25177 at dormant stage at 1.56 ug/ml measured after 12 days by XTT dye based two fold dilution method relative to control; assay type: functional; details: H37Ra ATCC 25177, 288 h, read-out: GI; in short: as §2
[13] = tested on: Mycobacterium tuberculosis; test: Growth inhibition of Mycobacterium tuberculosis H37Ra ATCC 25177 at dormant stage at 0.78 ug/ml measured after 12 days by XTT dye based two fold dilution method relative to control; assay type: functional; details: H37Ra ATCC 25177, 288 h, read-out: GI; in short: as §2
[14] = tested on: Mycobacterium tuberculosis; test: Growth inhibition of Mycobacterium bovis BCG ATCC 35743 at dormant stage at 50 ug/ml measured after 12 days by nitrate reductase dye based two fold dilution method relative to control; assay type: functional; details: BCG str. ATCC 35743, 288 h, read-out: GI
In short: (§3)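 M. bovis BCG was grown in Dubos medium and assayed in Mycobacterium pheli minimal medium (pH 6.6), with compounds from DMSO stocks. Incubation lasted 8 days for active and 12 days for dormant cultures. Viability was read by nitrate reductase at 540 nm against cell-free blanks, with vehicle set as 100% growth. Primary screen was at 30, 10 and 3 µg/ml, in triplicate, mean ± SD. MIC was taken from dose-response curves.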

[15] = tested on: Mycobacterium tuberculosis; test: Growth inhibition of Mycobacterium bovis BCG ATCC 35743 at dormant stage at 25 ug/ml measured after 12 days by nitrate reductase dye based two fold dilution method relative to control; assay type: functional; details: BCG str. ATCC 35743, 288 h, read-out: GI; in short: as §3
[16] = tested on: Mycobacterium tuberculosis; test: Growth inhibition of Mycobacterium bovis BCG ATCC 35743 at dormant stage at 6.25 ug/ml measured after 12 days by nitrate reductase dye based two fold dilution method relative to control; assay type: functional; details: BCG str. ATCC 35743, 288 h, read-out: GI; in short: as §3
[17] = tested on: Mycobacterium tuberculosis; test: Growth inhibition of Mycobacterium bovis BCG ATCC 35743 at active stage at 50 ug/ml measured after 8 days by nitrate reductase dye based two fold dilution method relative to control; assay type: functional; details: BCG str. ATCC 35743, 192 h, read-out: GI
[18] = tested on: Mycobacterium tuberculosis; test: Growth inhibition of Mycobacterium bovis BCG ATCC 35743 at active stage at 12.5 ug/ml measured after 8 days by nitrate reductase dye based two fold dilution method relative to control; assay type: functional; details: BCG str. ATCC 35743, 192 h, read-out: GI
[19] = tested on: Mycobacterium tuberculosis; test: Growth inhibition of Mycobacterium bovis BCG ATCC 35743 at active stage at 6.25 ug/ml measured after 8 days by nitrate reductase dye based two fold dilution method relative to control; assay type: functional; details: BCG str. ATCC 35743, 192 h, read-out: GI; in short: as §3
[20] = tested on: Mycobacterium tuberculosis; test: Growth inhibition of Mycobacterium bovis BCG ATCC 35743 at dormant stage at 30 ug/ml measured after 12 days by nitrate reductase dye based two fold dilution method relative to control; assay type: functional; details: BCG str. ATCC 35743, 288 h, read-out: GI; in short: as §3
[21] = tested on: Mycobacterium tuberculosis; test: Growth inhibition of Mycobacterium tuberculosis H37Ra ATCC 25177 at active stage measured after 8 days by XTT dye based two fold dilution method; assay type: functional; details: H37Ra ATCC 25177, 192 h; in short: as §2
[22] = tested on: Aspergillus flavus; test: Antifungal activity against Aspergillus flavus NCIM 539 by standard agar method; assay type: functional
In short: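 MICs determined by standard agar method; DMSO as solvent control.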

[23] = Cytotoxicity against primary HUVEC assessed as growth inhibition at 100 ug/ml measured after 48 hrs by MTT assay relative to control; assay type: toxicity, cell-based; details: human, read-out: GI
[24] = Cytotoxicity against human THP1 cells assessed as growth inhibition at 100 ug/ml measured after 48 hrs by MTT assay relative to control; assay type: toxicity, cell-based, THP-1; details: read-out: GI
In short: (§4)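 MTT assay with 48 h compound exposure. THP-1 macrophages made by 24 h PMA treatment. Each concentration tested in triplicate in one experiment. % cytotoxicity = (control−test)/(control−blank)×100, with control = cells + DMSO and blank = medium without cells. IC50 from % survival versus concentration plots.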

[25] = Cytotoxicity against […]-differentiated human THP1 cells assessed as growth inhibition at 100 ug/ml measured after 48 hrs by MTT assay relative to control; assay type: toxicity, cell-based, THP-1; details: read-out: GI; in short: as §4
[26] = Cytotoxicity against human A549 cells assessed as growth inhibition at 100 ug/ml measured after 48 hrs by MTT assay relative to control; assay type: toxicity, cell-based; details: read-out: GI
[27] = Cytotoxicity against human PANC1 cells measured after 48 hrs by MTT assay; assay type: toxicity, cell-based, PANC-1
[28] = Selectivity index, ratio of GI50 for human THP1 cells to MIC for Mycobacterium tuberculosis H37Ra ATCC 25177 at dormant stage; assay type: toxicity, cell-based, THP-1; details: read-out: Selectivity Index
In short: (§5)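 SI is the cell-line GI50 divided by the dormant-stage mycobacterial MIC. […] THP-1 macrophages were PMA-differentiated for 24 h.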

[29] = Selectivity index, ratio of GI50 for human HeLa cells to MIC for Mycobacterium tuberculosis H37Ra ATCC 25177 at dormant stage; assay type: toxicity, cell-based; details: read-out: Selectivity Index; in short: as §5

Row | SMILES | inhibition of growth at 10 µg/mL [1] [%] | inhibition of growth at 3 µg/mL [2] [%] | inhibition of growth at 10 µg/mL [3] [%] | inhibition of growth at 3 µg/mL [4] [%] | inhibition of growth at 30 µg/mL [5] [%] | inhibition of growth at 30 µg/mL [6] [%] | MIC [7] [µg/mL] | MIC [8] [µg/mL] | inhibition of growth at 12.5 µg/mL [9] [%] | inhibition of growth at 6.25 µg/mL [10] [%] | inhibition of growth at 3.13 µg/mL [11] [%] | inhibition of growth at 1.56 µg/mL [12] [%] | inhibition of growth at 0.78 µg/mL [13] [%] | inhibition of growth at 50 µg/mL [14] [%] | inhibition of growth at 25 µg/mL [15] [%] | inhibition of growth at 6.25 µg/mL [16] [%] | inhibition of growth at 50 µg/mL [17] [%] | inhibition of growth at 12.5 µg/mL [18] [%] | inhibition of growth at 6.25 µg/mL [19] [%] | inhibition of growth at 30 µg/mL [20] [%] | other results
1 | COc1ccc2nc(Cl)c(/C=C3\SC(=S)NC3=O)cc2c1 | 99.8 | 68.7 | 22.7 | 1.79 | 61.2 | 70.9 | > 30 | > 30 | 85.2 | 55.2 | 38.4 | -25.3 | -36 | 99 | 81.6 | 89.9 | 97.3 | 96 | 95.7 | -6.75 | IC50 [21]: 6.9 µg/mL (≈ 20.5 µM); IC90 [21]: 14.3 µg/mL (≈ 42.5 µM); MIC [22]: 100 µg/mL (≈ 297 µM); inhibition at 48 h, 100 ug/ml [23]: 29.4%; inhibition at 48 h, 100 ug/ml [24]: 26.3%; inhibition at 48 h, 100 ug/ml [25]: 30.2%; inhibition at 48 h, 100 ug/ml [26]: 22.2%; GI50 at 48 h [27]: > 100 µg/mL; selectivity ratio [28]: 20.8; selectivity ratio [29]: 20.8
2 | O=C1NC(=S)S/C1=C\c1cc2cc(Cl)ccc2nc1Cl | 114 | 101 | 92.5 | 62.8 | 92.8 | 99.8 | 2.44 (≈ 7.15 µM) | 2.8 (≈ 8.21 µM) | 99.3 | 102 | 81.1 | 32.4 | -27.1 | 101 | 100 | 101 | 99.7 | 99.5 | 100 | 99.2 | IC50 [21]: 1.9 µg/mL (≈ 5.57 µM); IC90 [21]: 3.8 µg/mL (≈ 11.1 µM); MIC [22]: 125 µg/mL (≈ 366 µM); inhibition at 48 h, 100 ug/ml [23]: 25.9%; inhibition at 48 h, 100 ug/ml [24]: 28.7%; inhibition at 48 h, 100 ug/ml [25]: 29.1%; inhibition at 48 h, 100 ug/ml [26]: 26.9%; GI50 at 48 h [27]: > 100 µg/mL; selectivity ratio [28]: 15.6; selectivity ratio [29]: 15.6
